Test results reported in ChEMBL document CHEMBL4689842, “EUbOPEN Chemogenomics Library wave 1” (2021).
“And” between values parts separate entries of the source, which are not always exact repeats. Equal values may be shown once.

How the values were obtained:
Assay type in all cases: toxicity, cell-based
[1] = test system: Fibroblast; assay: Multiplex assay against human fibroblast; settings: 10 µM, compound concentration 10 uM
Method in brief: (§1)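 Imaging took place on a CQ1 microscope at 37°C and 5% CO2 once compound had been added to live cells stained at seeding with Hoechst33342, BioTracker Green Microtubule Cytoskeleton Dye, MitoTracker Red and Annexin V Alexa Fluor 680. CellPathfinder machine-learning gating classed cells as Hoechst high-intensity objects or normal cells, classed normal cells as having healthy, pyknosed or fragmented nuclei, and classed pyknosed cells as mitotic or apoptotic. Tubulin, mitochondrial-mass and membrane-permeability phenotypes are per cents of the healthy-nucleus cells.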

[2] = test system: HEK-293T; assay: Multiplex assay against HEK293T; settings: human, 10 µM, compound concentration 10 uM; method in brief: as §1
[3] = test system: U2OS; assay: Multiplex assay against U2OS; settings: human, 10 µM, compound concentration 10 uM; method in brief: as §1
[4] = test system: HEK-293T; assay: Incucyte cell viability with HEK293T; settings: human, 10 µM, compound concentration 10 uM; note: filed as whole numbers so only -1 and 0 and 1 occur
[5] = test system: Fibroblast; assay: Incucyte cell viability with human fibroblast; settings: 10 µM, compound concentration 10 uM; note: filed as whole numbers so only -1 and 0 and 1 occur
[6] = test system: U2OS; assay: Incucyte cell viability with U2OS; settings: human, 10 µM, compound concentration 10 uM; note: filed as whole numbers so only -1 and 0 and 1 occur
[7] = 6 h, replicate number 1, timepoint 6 hours
[8] = 12 h, replicate number 1, timepoint 12 hours
[9] = 18 h, replicate number 1, timepoint 18 hours
[10] = 24 h, replicate number 1, timepoint 24 hours
[11] = 0 h, replicate number 1, timepoint 0 hours

SMILES: CCN1CCN(Cc2ccc(NC(=O)c3ccc(C)c(Oc4ccnc5[nH]ccc45)c3)cc2C(F)(F)F)CC1.Cl.Cl.Cl.O
- Population Apoptotic (%) ([1]; 12 h, replicate 1): 75% and 44%
- Population Fragmented Nuclei (%) ([1]; 12 h, replicate 1): 42% and 25%
- Population Healthy Nuclei (%) ([1]; 12 h, replicate 1): 42% and 50%
- Population Hoechst High Intensity Objects (%) ([1]; 12 h, replicate 1): 20%
- Population Membrane Permeable-Phenotype (%) ([1]; 12 h, replicate 1): 6% and 2%
- Population Mitochondria Different-Phenotype (%) ([1]; 12 h, replicate 1): 8%
- Population Mitotic Cells (%) ([1]; 12 h, replicate 1): 25% and 55%
- Population Normal (%) ([1]; 12 h, replicate 1): 79%
- Population Pyknosed Nuclei (%) ([1]; 12 h, replicate 1): 14% and 25%
- Population Tubulin-Different-Phenotype (%) ([1]; 12 h, replicate 1): 13% and 25%
- Total Cell Count ([1]; 12 h, replicate 1): 169 and 323
- Population Fragmented Nuclei (%) ([1]; 12 h, replicate 2): 74% and 45%
- Population Healthy Nuclei (%) ([1]; 12 h, replicate 2): 23% and 34%
- Population Hoechst High Intensity Objects (%) ([1]; 12 h, replicate 2): 36% and 41%
- Population Membrane Permeable-Phenotype (%) ([1]; 12 h, replicate 2): 18% and 0%
- Population Mitochondria Different-Phenotype (%) ([1]; 12 h, replicate 2): 0% and 12%
- Population Mitotic Cells (%) ([1]; 12 h, replicate 2): 100% and 44%
- Population Normal (%) ([1]; 12 h, replicate 2): 63% and 58%
- Population Tubulin-Different-Phenotype (%) ([1]; 12 h, replicate 2): 18% and 37%
- Total Cell Count ([1]; 12 h, replicate 2): 74 and 79
- Population Apoptotic (%) ([1]; 24 h, replicate 1): 76% and 41%
- Population Fragmented Nuclei (%) ([1]; 24 h, replicate 1): 45% and 29%
- Population Healthy Nuclei (%) ([1]; 24 h, replicate 1): 46%
- Population Hoechst High Intensity Objects (%) ([1]; 24 h, replicate 1): 23% and 52%
- Population Membrane Permeable-Phenotype (%) ([1]; 24 h, replicate 1): 5% and 2%
- Population Mitochondria Different-Phenotype (%) ([1]; 24 h, replicate 1): 13% and 14%
- Population Mitotic Cells (%) ([1]; 24 h, replicate 1): 23% and 58%
- Population Normal (%) ([1]; 24 h, replicate 1): 76% and 47%
- Population Pyknosed Nuclei (%) ([1]; 24 h, replicate 1): 8% and 23%
- Population Tubulin-Different-Phenotype (%) ([1]; 24 h, replicate 1): 20% and 32%
- Total Cell Count ([1]; 24 h, replicate 1): 210 and 306
- Population Apoptotic (%) ([1]; 24 h, replicate 2): 50% and 30%
- Population Fragmented Nuclei (%) ([1]; 24 h, replicate 2): 59% and 50%
- Population Healthy Nuclei (%) ([1]; 24 h, replicate 2): 36% and 19%
- Population Hoechst High Intensity Objects (%) ([1]; 24 h, replicate 2): 38% and 40%
- Population Mitotic Cells (%) ([1]; 24 h, replicate 2): 50% and 69%
- Population Normal (%) ([1]; 24 h, replicate 2): 61% and 60%
- Population Tubulin-Different-Phenotype (%) ([1]; 24 h, replicate 2): 41% and 50%
- Total Cell Count ([1]; 24 h, replicate 2): 76 and 70
- Population Apoptotic (%) ([2]; 12 h, replicate 1): 19% and 50%
- Population Fragmented Nuclei (%) ([2]; 12 h, replicate 1): 21% and 19%
- Population Healthy Nuclei (%) ([2]; 12 h, replicate 1): 47% and 20%
- Population Hoechst High Intensity Objects (%) ([2]; 12 h, replicate 1): 20% and 25%
- Population Membrane Permeable-Phenotype (%) ([2]; 12 h, replicate 1): 5% and 7%
- Population Mitotic Cells (%) ([2]; 12 h, replicate 1): 80% and 49%
- Population Normal (%) ([2]; 12 h, replicate 1): 79% and 74%
- Population Pyknosed Nuclei (%) ([2]; 12 h, replicate 1): 31% and 60%
- Total Cell Count ([2]; 12 h, replicate 1): 451 and 581
- Population Fragmented Nuclei (%) ([2]; 12 h, replicate 2): 3% and 6%
- Population Healthy Nuclei (%) ([2]; 12 h, replicate 2): 66% and 86%
- Population Hoechst High Intensity Objects (%) ([2]; 12 h, replicate 2): 5% and 2%
- Population Membrane Permeable-Phenotype (%) ([2]; 12 h, replicate 2): 2% and 1%
- Population Mitotic Cells (%) ([2]; 12 h, replicate 2): 47% and 87%
- Population Normal (%) ([2]; 12 h, replicate 2): 94% and 97%
- Total Cell Count ([2]; 12 h, replicate 2): 837 and 1347
- Population Fragmented Nuclei (%) ([2]; 24 h, replicate 1): 21% and 23%
- Population Healthy Nuclei (%) ([2]; 24 h, replicate 1): 25% and 58%
- Population Hoechst High Intensity Objects (%) ([2]; 24 h, replicate 1): 29% and 13%
- Population Membrane Permeable-Phenotype (%) ([2]; 24 h, replicate 1): 8% and 7%
- Population Normal (%) ([2]; 24 h, replicate 1): 70% and 86%
- Total Cell Count ([2]; 24 h, replicate 1): 528 and 497
- Population Healthy Nuclei (%) ([2]; 24 h, replicate 2): 71% and 83%
- Population Hoechst High Intensity Objects (%) ([2]; 24 h, replicate 2): 6% and 5%
- Population Membrane Permeable-Phenotype (%) ([2]; 24 h, replicate 2): 1% and 3%
- Population Mitotic Cells (%) ([2]; 24 h, replicate 2): 32% and 91%
- Population Normal (%) ([2]; 24 h, replicate 2): 93% and 94%
- Total Cell Count ([2]; 24 h, replicate 2): 779 and 2092
- Population Apoptotic (%) ([3]; 12 h, replicate 1): 66% and 38%
- Population Healthy Nuclei (%) ([3]; 12 h, replicate 1): 34% and 87%
- Population Hoechst High Intensity Objects (%) ([3]; 12 h, replicate 1): 7% and 4%
- Population Membrane Permeable-Phenotype (%) ([3]; 12 h, replicate 1): 18% and 17%
- Population Mitotic Cells (%) ([3]; 12 h, replicate 1): 33% and 61%
- Population Normal (%) ([3]; 12 h, replicate 1): 92% and 95%
- Total Cell Count ([3]; 12 h, replicate 1): 219 and 182
- Population Fragmented Nuclei (%) ([3]; 12 h, replicate 2): 17% and 9%
- Population Healthy Nuclei (%) ([3]; 12 h, replicate 2): 40% and 83%
- Population Hoechst High Intensity Objects (%) ([3]; 12 h, replicate 2): 14% and 11%
- Population Membrane Permeable-Phenotype (%) ([3]; 12 h, replicate 2): 20% and 10%
- Population Mitotic Cells (%) ([3]; 12 h, replicate 2): 30% and 87%
- Population Normal (%) ([3]; 12 h, replicate 2): 85% and 88%
- Population Pyknosed Nuclei (%) ([3]; 12 h, replicate 2): 42%
- Total Cell Count ([3]; 12 h, replicate 2): 113 and 91
- Population Apoptotic (%) ([3]; 24 h, replicate 1): 37%
- Population Normal (%) ([3]; 24 h, replicate 1): 79% and 98%
- Population Pyknosed Nuclei (%) ([3]; 24 h, replicate 1): 10%
- Population Tubulin-Different-Phenotype (%) ([3]; 24 h, replicate 1): 10%
- Total Cell Count ([3]; 24 h, replicate 1): 255 and 248
- Population Apoptotic (%) ([3]; 24 h, replicate 2): 90% and 58%
- Population Fragmented Nuclei (%) ([3]; 24 h, replicate 2): 16% and 11%
- Population Hoechst High Intensity Objects (%) ([3]; 24 h, replicate 2): 23% and 18%
- Population Normal (%) ([3]; 24 h, replicate 2): 76% and 81%
- Total Cell Count ([3]; 24 h, replicate 2): 133 and 117
- Growth Rate ([4]; 0 h, replicate number 2, timepoint 0 hours): 0
- Growth Rate [4, 7]: 0
- Growth Rate [4, 8]: 0
- Growth Rate [4, 9]: 0
- Growth Rate [4, 10]: 0
- Growth Rate [5, 11]: 0
- Growth Rate [5, 7]: 1
- Growth Rate [5, 8]: 0
- Growth Rate [5, 9]: 0
- Growth Rate [5, 10]: 0
- Growth Rate [6, 11]: 0
- Growth Rate [6, 7]: 0
- Growth Rate ([6]; 6 h, replicate number 2, timepoint 6 hours): 1
- Growth Rate [6, 8]: 0
- Growth Rate [6, 9]: 0
- Growth Rate [6, 10]: 0
